Assay results taken from ChEMBL document CHEMBL3822361, “Novel 1,6-naphthyridin-2(1H)-ones as potential anticancer agents targeting Hsp90” (Eur J Med Chem, 2016).
Each block holds one molecule with its values, some of them ahead of it. Activity calls are given as the source filed them. The rule behind the calls is not given here.

Key:
MCF7 [1] = experiment: Antiproliferative activity against human MCF7 cells measured after 48 hrs by MTT assay; assay type: functional, cell-based; details: MCF7, 48 h
Procedure, shortened: (§1)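 Cells grown in DMEM with 2 mM L-glutamine, penicillin/streptomycin and 5% FBS at 37 °C, 5% CO2; seeded 6000/well in 96-well plates, attached 24 h. Compounds added over a concentration range in DMSO (1% final), 48 h. MTT (2.5 mg/mL in PBS) added for 3.5 h, formazan dissolved in DMSO, OD 570 nm. Growth relative to 1% DMSO; IC50 from separate triplicate experiments.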

MDA-MB-468 [2] = experiment: Antiproliferative activity against human MDA-MB-468 cells measured after 48 hrs by MTT assay; assay type: functional, cell-based; details: MDA-MB-468, 48 h; procedure, shortened: as §1
MCF7 [3] = experiment: Effect on actin level in human MCF7 cells at 1.5 times IC50 measured after 48 hrs by western blot analysis; assay type: cell-based; details: mcf7, 48 h
Procedure, shortened: (§2)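 Cells seeded in 6-well plates, 24 h at 37 °C, 5% CO2, then exposed 48 h to compound or 17-AAG in DMSO (1% final) or to vehicle. Lysed 2 h on ice in buffer with protease and phosphatase inhibitors, sonicated, protein measured by BCA. Equal protein run on SDS-PAGE, moved to PVDF, primary antibodies overnight at 4 °C, HRP secondary 1 h, ECL chemiluminescence.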

[4] = target: T1, Heat shock protein HSP90 (Homo sapiens) (UniProt P07900+P08238); experiment: Inhibition of HSP90 in human MDA-MB-468 cells assessed as Raf-1 protein degradation at 1.5 times IC50 measured after 48 hrs by western blot analysis; assay type: cell-based; procedure, shortened: as §2
MDA-MB-468 [5] = experiment: Induction of apoptosis in human MDA-MB-468 cells at 2 uM measured after 48 hrs by Annexin V-FITC/propidium iodide staining-based flow cytometry; assay type: functional, cell-based
Procedure, shortened: (§3)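 Cells incubated 24 h at 37 °C, 5% CO2, then given compounds in DMSO (1% final) for 48 h. Floating and trypsinized adherent cells pooled, PBS-washed, stained with annexin V-FITC plus propidium iodide in binding buffer, 15 min on ice in the dark. Flow cytometry, ≥10 000 events per sample; annexin V-positive cells scored as apoptotic.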

MCF7 [6] = experiment: Effect on HSP90 level in human MCF7 cells at 1.5 times IC50 measured after 48 hrs by western blot analysis; assay type: cell-based; details: mcf7, 48 h; procedure, shortened: as §2
[7] = target: T1, Heat shock protein HSP90 (Homo sapiens); experiment: Inhibition of HSP90 in human MCF7 cells assessed as induction of prosurvival heat shock response at 1.5 times IC50 measured after 48 hrs by Western blot analysis; assay type: cell-based; procedure, shortened: as §2
[8] = target: T1, Heat shock protein HSP90 (Homo sapiens); experiment: Inhibition of HSP90 in human MCF7 cells assessed as ER-alpha protein degradation at 1.5 times IC50 measured after 48 hrs by western blot analysis; assay type: cell-based; procedure, shortened: as §2
MDA-MB-468 [9] = experiment: Effect on HSP90 level in human MDA-MB-468 cells at 1.5 times IC50 measured after 48 hrs by western blot analysis; assay type: cell-based; details: mda-mb-468, 48 h; procedure, shortened: as §2
[10] = target: T1, Heat shock protein HSP90 (Homo sapiens); experiment: Inhibition of HSP90 in human MCF-7 cells assessed as ER-alpha protein degradation at 1.5 times IC50 measured after 48 hrs by western blot analysis
MDA-MB-468 [11] = experiment: Effect on actin level in human MDA-MB-468 cells at 1.5 times IC50 measured after 48 hrs by western blot analysis; assay type: cell-based; details: mda-mb-468, 48 h; procedure, shortened: as §2
[12] = target: T1, Heat shock protein HSP90 (Homo sapiens); experiment: Inhibition of HSP90 in human MCF7 cells assessed as Raf-1 protein degradation at 1.5 times IC50 measured after 48 hrs by western blot analysis; assay type: cell-based; procedure, shortened: as §2
MDA-MB-468 [13] = experiment: Effect on cell cycle distribution in human MDA-MB-468 cells assessed as accumulation at G2/M-phase at 2 uM measured after 48 hrs by propidium iodide staining-based flow cytometry; assay type: functional
Procedure, shortened: (§4)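 MDA-MB-468 seeded 40,000/well in 24-well plates, 24 h at 37 °C, 5% CO2, then treated 48 h with compounds in DMSO (1% final). Cells trypsinized, washed in PBS, fixed in 70% ethanol, rehydrated in PBS, stained with propidium iodide in PBS. Phase distribution (G1, S, G2/M, polyploid, subG1) read by flow cytometry.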

MDA-MB-468 [14] = experiment: Cell cycle arrest in human MDA-MB-468 cells at 15 uM measured after 48 hrs by propidium iodide staining-based FACS analysis; assay type: functional; procedure, shortened: as §4
MDA-MB-468 [15] = experiment: Effect on cell cycle in human MDA-MB-468 cells assessed as accumulation at subG1-phase at 15 uM measured after 48 hrs by propidium iodide staining-based FACS analysis; assay type: functional; procedure, shortened: as §4
MDA-MB-468 [16] = experiment: Induction of apoptosis in human MDA-MB-468 cells assessed as mortality at 15 uM measured after 48 hrs by Annexin V-FITC/propidium iodide staining-based flow cytometry; assay type: functional; details: MDA-MB-468, 48 h
Procedure, shortened: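 MDA-MB-468 cells seeded in wells, held 24 h at 37 °C in 5% CO2, then exposed to compound in DMSO (1% DMSO final) for 48 h. Floating and trypsinised adherent cells pooled, PBS-washed, stained with annexin V-FITC plus propidium iodide in binding buffer 15 min on ice in the dark. Flow cytometry, ≥10 000 events per sample; annexin V-positive cells scored apoptotic.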

MCF7 [17] = experiment: Antiproliferative activity against human MCF7 cells measured after 5 days by MTS assay; assay type: functional, cell-based; details: MCF7, 120 h
MDA-MB-468 [18] = experiment: Induction of apoptosis in human MDA-MB-468 cells at 4 uM measured after 48 hrs by Annexin V-FITC/propidium iodide staining-based flow cytometry; assay type: functional, cell-based; procedure, shortened: as §3
MDA-MB-468 [19] = experiment: Effect on cell cycle distribution in human MDA-MB-468 cells assessed as accumulation at G2/M-phase at 4 uM measured after 48 hrs by propidium iodide staining-based flow cytometry; assay type: functional; procedure, shortened: as §4

IC50 (MCF7 [1]): > 100 µM | IC50 (MDA-MB-468 [2]): > 100 µM
Compound: CC(=O)Nc1cc2cnc(NCCN3CCOCC3)cc2n(C)c1=O

IC50 (MCF7 [1]): > 100 µM | IC50 (MDA-MB-468 [2]): > 100 µM
Compound: Cn1c(=O)c(NC(=O)c2cc3ccccc3s2)cc2cnc(NCCN3CCOCC3)cc21

IC50 (MCF7 [1]): 48.6 µM | IC50 (MDA-MB-468 [2]): > 100 µM
Compound: COc1cc(C(=O)Nc2cc3cnc(NCCN4CCOCC4)cc3n(C)c2=O)cc(OC)c1OC

IC50 (MCF7 [1]): 55.8 µM | IC50 (MDA-MB-468 [2]): 20.4 µM
Compound: CN(C)CCNc1cc2c(cn1)cc(NC(=O)c1ccc(N)cc1)c(=O)n2C

IC50 (MCF7 [1]): > 100 µM | IC50 (MDA-MB-468 [2]): > 100 µM
Compound: Cn1c(=O)c(NC(=O)c2ccc(O)cc2)cc2cnc(NCCN3CCOCC3)cc21

IC50 (MCF7 [1]): 27.4 µM | IC50 (MDA-MB-468 [2]): 12.1 µM
Compound: CN(C)CCNc1cc2c(cn1)cc(NC(=O)/C=C/c1ccccc1)c(=O)n2C

inhibition [4]: Active | IC50 (MCF7 [1]): 1.93 µM | inhibition [8]: Active | inhibition [10]: Active | inhibition [12]: Active | IC50 (MDA-MB-468 [2]): 1.68 µM
Compound: CN(C)CCNc1cc2c(cn1)cc(NC(=O)c1cccc(-c3ccccc3)c1)c(=O)n2C
Activity (MCF7 [3]): Non-toxic | Activity (MDA-MB-468 [5]): Active | Activity (MCF7 [6]): Toxic | inhibition [7]: Active | Activity (MDA-MB-468 [9]): Toxic | Activity (MDA-MB-468 [11]): Non-toxic | Activity (MDA-MB-468 [13]): inactive

Compound: Cn1c(=O)c(NC(=O)c2cccc(-c3ccccc3)c2)cc2cnc(N3CCN(CCO)CC3)cc21
Activity (MCF7 [3]): Non-toxic | inhibition [4]: Active | Activity (MCF7 [6]): Toxic | IC50 (MCF7 [1]): 15.2 µM | inhibition [7]: Active | inhibition [8]: Active | Activity (MDA-MB-468 [9]): Toxic | Activity (MDA-MB-468 [14]): inactive | inhibition [10]: Active | Activity (MDA-MB-468 [15]): Active | Activity (MDA-MB-468 [11]): Non-toxic | inhibition [12]: Active | IC50 (MDA-MB-468 [2]): 14.7 µM | mortality at 15 µM (MDA-MB-468 [16]): 80%

IC50 (MCF7 [1]): 0.029 µM | IC50 (MCF7 [17]): 0.005 µM | IC50 (MDA-MB-468 [2]): 1.57 µM
Compound: C=CCNC1=C2C[C@@H](C)C[C@H](OC)[C@H](O)[C@@H](C)/C=C(\C)[C@H](OC(N)=O)[C@@H](OC)/C=C\C=C(/C)C(=O)NC(=CC1=O)C2=O [TANESPIMYCIN]
Activity (MDA-MB-468 [13]): Active

IC50 (MCF7 [1]): 21.5 µM | IC50 (MDA-MB-468 [2]): 15.6 µM
Compound: COc1cc(C(=O)Nc2cc3cnc(NCCN(C)C)cc3n(C)c2=O)cc(OC)c1OC

IC50 (MCF7 [1]): > 100 µM | IC50 (MDA-MB-468 [2]): > 100 µM
Compound: CC(=O)Nc1cc2cnc(NCCN(C)C)cc2n(C)c1=O

inhibition [4]: inactive | IC50 (MCF7 [1]): 12 µM | inhibition [8]: inactive | inhibition [10]: inactive | inhibition [12]: inactive | IC50 (MDA-MB-468 [2]): 3.57 µM
Compound: CN(C)CCNc1cc2c(cn1)cc(NC(=O)c1cc3ccccc3s1)c(=O)n2C
Activity (MCF7 [3]): Non-toxic | Activity (MCF7 [6]): Non-toxic | Activity (MDA-MB-468 [9]): Non-toxic | Activity (MDA-MB-468 [11]): Non-toxic | Activity (MDA-MB-468 [18]): Active | Activity (MDA-MB-468 [19]): Active

IC50 (MCF7 [1]): 37.3 µM | IC50 (MDA-MB-468 [2]): 15.7 µM
Compound: COc1ccc(C(=O)Nc2cc3cnc(NCCN(C)C)cc3n(C)c2=O)cc1

inhibition [4]: Active | IC50 (MCF7 [1]): 3.09 µM | inhibition [8]: Active | inhibition [10]: Active | inhibition [12]: Active | IC50 (MDA-MB-468 [2]): 1.64 µM
Compound: CN(C)CCNc1cc2c(cn1)cc(NC(=O)c1ccc(Cl)cc1)c(=O)n2C
Activity (MCF7 [3]): Non-toxic | Activity (MDA-MB-468 [5]): Active | Activity (MCF7 [6]): Non-toxic | Activity (MDA-MB-468 [9]): Non-toxic | Activity (MDA-MB-468 [11]): Non-toxic | Activity (MDA-MB-468 [13]): Active

IC50 (MCF7 [1]): > 100 µM | IC50 (MDA-MB-468 [2]): > 100 µM
Compound: Cn1c(=O)c(NC(=O)/C=C/c2ccccc2)cc2cnc(NCCN3CCOCC3)cc21
